Activity calls are given as the source filed them. No cut-off for these calls is given here.
How the values were obtained:
[1] = biological target: Secreted aspartic protease 3 (Candida albicans) (UniProt P0CY28); assay: Inhibition of SAP3-dependent growth in Candida albicans SAP2MS4B expressing SAP3ex4A at 100 uM incubated in YCB-BSA medium
Procedure, shortened: (§1)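 Overnight SD-medium (30°C) preculture diluted 1:100 into YCB-BSA (yeast carbon base plus 4 g/liter BSA as sole nitrogen source) adjusted to pH 4.0, with 50 μg/ml doxycycline to induce Tet-promoter SAP expression; incubated 30°C. Pepstatin A 7.3 μM or HIV protease inhibitors 100 μM (0.125% DMSO final); DMSO-only control. Growth followed as OD600 over time.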

[2] = biological target: Secreted aspartic protease 2 (Candida albicans) (UniProt P0CS83); assay: Inhibition of SAP2-dependent growth in Candida albicans SAP2MS4B expressing SAP2ex4A at 100 uM incubated in YCB-BSA medium; procedure, shortened: as §1
Chain of Secreted aspartic protease 2 (Candida albicans) (P0CS83 57-398 limits assumed): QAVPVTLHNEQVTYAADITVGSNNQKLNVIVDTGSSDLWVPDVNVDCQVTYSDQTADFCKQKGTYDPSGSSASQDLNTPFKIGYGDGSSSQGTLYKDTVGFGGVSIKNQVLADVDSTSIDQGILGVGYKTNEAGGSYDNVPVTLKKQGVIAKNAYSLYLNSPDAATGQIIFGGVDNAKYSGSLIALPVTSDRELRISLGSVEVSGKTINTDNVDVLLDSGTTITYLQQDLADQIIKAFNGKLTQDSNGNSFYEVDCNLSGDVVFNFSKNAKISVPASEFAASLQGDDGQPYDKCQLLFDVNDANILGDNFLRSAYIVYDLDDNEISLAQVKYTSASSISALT

[3] = biological target: T1, Secreted aspartic protease 9 (Candida albicans) (UniProt O42779); assay: Inhibition of SAP9-dependent growth in Candida albicans SAP2MS4B expressing SAP9deltaC493 at 100 uM incubated in YCB-BSA medium
T1 sequence (whole entry): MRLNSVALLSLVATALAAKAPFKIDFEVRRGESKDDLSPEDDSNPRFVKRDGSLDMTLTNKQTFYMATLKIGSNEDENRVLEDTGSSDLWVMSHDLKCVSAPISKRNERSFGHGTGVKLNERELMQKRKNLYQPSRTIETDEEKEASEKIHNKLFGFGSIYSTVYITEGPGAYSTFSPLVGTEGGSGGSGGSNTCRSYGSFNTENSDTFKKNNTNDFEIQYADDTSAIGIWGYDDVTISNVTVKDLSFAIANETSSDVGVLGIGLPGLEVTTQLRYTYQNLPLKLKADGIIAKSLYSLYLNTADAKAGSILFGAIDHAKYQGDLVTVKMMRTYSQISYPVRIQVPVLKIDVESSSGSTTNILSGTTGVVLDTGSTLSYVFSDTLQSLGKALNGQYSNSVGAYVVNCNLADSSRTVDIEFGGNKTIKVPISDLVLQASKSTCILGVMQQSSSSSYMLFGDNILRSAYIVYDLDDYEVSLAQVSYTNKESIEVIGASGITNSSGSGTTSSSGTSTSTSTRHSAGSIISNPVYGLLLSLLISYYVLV
Procedure, shortened: (§2)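 Overnight SD-medium (30°C) preculture diluted 1:100 into YCB-BSA (4 g/liter BSA as sole nitrogen source) adjusted to pH 5.0, with 25 μg/ml doxycycline inducing Tet-promoter SAP expression; incubated 37°C. Pepstatin A 7.3 μM or HIV protease inhibitors 100 μM (0.125% DMSO final); DMSO-only control. OD600 monitored over time.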

[4] = biological target: Candidapepsin-4 (Candida albicans (strain WO-1) (Yeast)) (UniProt P43093); assay: Inhibition of SAP4-dependent growth in Candida albicans SAP2MS4B expressing SAP4ex4A at 100 uM incubated in YCB-BSA medium; procedure, shortened: as §2
Chain of Candidapepsin-4 (Candida albicans (strain WO-1) (Yeast)) (P43093 whole entry): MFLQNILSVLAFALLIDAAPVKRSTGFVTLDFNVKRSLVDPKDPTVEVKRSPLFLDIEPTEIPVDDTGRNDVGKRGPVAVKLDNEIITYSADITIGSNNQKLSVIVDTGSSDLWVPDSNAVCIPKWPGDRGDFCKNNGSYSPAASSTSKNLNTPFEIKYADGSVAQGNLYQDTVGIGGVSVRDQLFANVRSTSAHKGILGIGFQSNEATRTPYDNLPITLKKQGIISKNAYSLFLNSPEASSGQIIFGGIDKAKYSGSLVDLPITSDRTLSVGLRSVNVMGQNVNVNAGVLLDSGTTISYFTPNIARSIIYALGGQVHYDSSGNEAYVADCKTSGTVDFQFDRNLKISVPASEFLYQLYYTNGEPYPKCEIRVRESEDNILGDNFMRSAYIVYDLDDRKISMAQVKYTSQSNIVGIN

[5] = biological target: T2, Secreted aspartic protease 5 (Candida albicans (strain SC5314 / ATCC MYA-2876) (Yeast)) (UniProt P43094); assay: Inhibition of SAP5-dependent growth in Candida albicans SAP2MS4B expressing SAP5ex4A at 100 uM incubated in YCB-BSA medium; procedure, shortened: as §2
T2 sequence (whole entry): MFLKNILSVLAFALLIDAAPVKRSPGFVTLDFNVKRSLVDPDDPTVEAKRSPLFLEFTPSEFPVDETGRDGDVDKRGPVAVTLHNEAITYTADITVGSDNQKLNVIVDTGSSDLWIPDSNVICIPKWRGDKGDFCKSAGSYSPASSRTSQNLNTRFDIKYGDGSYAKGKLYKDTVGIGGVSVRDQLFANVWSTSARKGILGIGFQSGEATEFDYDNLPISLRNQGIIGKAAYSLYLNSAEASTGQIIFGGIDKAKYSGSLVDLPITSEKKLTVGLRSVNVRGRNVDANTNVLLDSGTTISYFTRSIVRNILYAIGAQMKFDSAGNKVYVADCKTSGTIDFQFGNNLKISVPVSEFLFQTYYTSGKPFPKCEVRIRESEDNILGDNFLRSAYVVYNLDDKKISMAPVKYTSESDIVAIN

[6] = biological target: Secreted aspartic protease 6 (Candida albicans) (UniProt P43095); assay: Inhibition of SAP6-dependent growth in Candida albicans SAP2MS4B expressing SAP6ex4A at 100 uM incubated in YCB-BSA medium; procedure, shortened: as §2
Chain of Secreted aspartic protease 6 (Candida albicans) (P43095 whole entry): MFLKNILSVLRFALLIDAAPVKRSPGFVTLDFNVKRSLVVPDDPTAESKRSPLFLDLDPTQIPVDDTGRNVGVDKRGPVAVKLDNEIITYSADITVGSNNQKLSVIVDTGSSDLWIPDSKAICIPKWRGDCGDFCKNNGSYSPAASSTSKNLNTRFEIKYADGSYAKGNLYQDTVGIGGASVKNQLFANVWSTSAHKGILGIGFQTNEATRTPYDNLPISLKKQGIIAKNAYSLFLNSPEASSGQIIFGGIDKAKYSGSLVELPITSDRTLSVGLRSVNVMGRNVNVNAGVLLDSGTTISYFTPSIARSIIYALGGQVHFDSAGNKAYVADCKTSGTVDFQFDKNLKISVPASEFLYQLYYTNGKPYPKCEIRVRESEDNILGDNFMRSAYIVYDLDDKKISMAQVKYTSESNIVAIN

[7] = biological target: Secreted aspartic protease 1 (Candida albicans) (UniProt P0CY26); assay: Inhibition of SAP1-dependent growth in Candida albicans SAP2MS4B expressing SAP1ex4A at 100 uM incubated in YCB-BSA medium; procedure, shortened: as §1
Chain of Secreted aspartic protease 1 (Candida albicans) (P0CY26 whole entry): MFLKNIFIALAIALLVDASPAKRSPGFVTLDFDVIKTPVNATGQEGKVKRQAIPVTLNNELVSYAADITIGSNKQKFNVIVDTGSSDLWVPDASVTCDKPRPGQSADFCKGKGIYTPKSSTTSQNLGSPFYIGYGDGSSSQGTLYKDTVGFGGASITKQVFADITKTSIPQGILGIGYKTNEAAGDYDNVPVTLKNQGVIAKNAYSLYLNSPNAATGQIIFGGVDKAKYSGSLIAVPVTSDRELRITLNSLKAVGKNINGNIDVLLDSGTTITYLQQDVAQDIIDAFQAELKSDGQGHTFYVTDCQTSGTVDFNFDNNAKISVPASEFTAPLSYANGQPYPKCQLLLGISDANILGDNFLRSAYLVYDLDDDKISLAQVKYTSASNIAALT

[8] = biological target: Secreted aspartic protease 8 (Candida albicans) (UniProt O42778); assay: Inhibition of SAP8-dependent growth in Candida albicans SAP2MS4B expressing SAP8ex4A at 100 uM incubated in YCB-BSA medium; procedure, shortened: as §1
Chain of Secreted aspartic protease 8 (Candida albicans) (O42778 whole entry): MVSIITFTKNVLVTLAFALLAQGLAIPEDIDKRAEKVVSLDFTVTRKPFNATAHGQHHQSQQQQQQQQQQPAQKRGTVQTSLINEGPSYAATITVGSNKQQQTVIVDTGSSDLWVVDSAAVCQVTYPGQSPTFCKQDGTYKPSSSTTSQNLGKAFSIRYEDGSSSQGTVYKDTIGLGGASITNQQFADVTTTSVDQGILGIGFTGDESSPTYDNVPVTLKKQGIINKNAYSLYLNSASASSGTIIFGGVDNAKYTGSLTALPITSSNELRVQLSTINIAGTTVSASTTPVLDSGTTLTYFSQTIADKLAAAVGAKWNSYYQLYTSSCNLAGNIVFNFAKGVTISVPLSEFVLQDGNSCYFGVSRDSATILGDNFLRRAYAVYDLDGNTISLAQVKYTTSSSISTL

[9] = biological target: T2, Secreted aspartic protease 5 (Candida albicans (strain SC5314 / ATCC MYA-2876) (Yeast)); assay: Inhibition of SAP5-dependent growth in Candida albicans SAP2MS4B expressing SAP5ex4A at 7.3 uM incubated in YCB-BSA medium; procedure, shortened: as §2
[10] = biological target: Secreted aspartic protease 1 (Candida albicans) (UniProt P0CY26); assay: Inhibition of SAP1-dependent growth in Candida albicans SAP2MS4B expressing SAP1ex4A at 7.3 uM incubated in YCB-BSA medium; procedure, shortened: as §1
[11] = biological target: T1, Secreted aspartic protease 9 (Candida albicans); assay: Inhibition of SAP9-dependent growth in Candida albicans SAP2MS4B expressing SAP9deltaC493 at 7.3 uM incubated in YCB-BSA medium; procedure, shortened: as §2
[12] = biological target: Candidapepsin-4 (Candida albicans (strain WO-1) (Yeast)) (UniProt P43093); assay: Inhibition of SAP4-dependent growth in Candida albicans SAP2MS4B expressing SAP4ex4A at 7.3 uM incubated in YCB-BSA medium; procedure, shortened: as §2
[13] = biological target: Secreted aspartic protease 3 (Candida albicans) (UniProt P0CY28); assay: Inhibition of SAP3-dependent growth in Candida albicans SAP2MS4B expressing SAP3ex4A at 7.3 uM incubated in YCB-BSA medium; procedure, shortened: as §1
[14] = biological target: Secreted aspartic protease 8 (Candida albicans) (UniProt O42778); assay: Inhibition of SAP8-dependent growth in Candida albicans SAP2MS4B expressing SAP8ex4A at 7.3 uM incubated in YCB-BSA medium; procedure, shortened: as §1
[15] = biological target: Secreted aspartic protease 6 (Candida albicans) (UniProt P43095); assay: Inhibition of SAP6-dependent growth in Candida albicans SAP2MS4B expressing SAP6ex4A at 7.3 uM incubated in YCB-BSA medium; procedure, shortened: as §2

Chain of Secreted aspartic protease 3 (Candida albicans) (P0CY28 whole entry): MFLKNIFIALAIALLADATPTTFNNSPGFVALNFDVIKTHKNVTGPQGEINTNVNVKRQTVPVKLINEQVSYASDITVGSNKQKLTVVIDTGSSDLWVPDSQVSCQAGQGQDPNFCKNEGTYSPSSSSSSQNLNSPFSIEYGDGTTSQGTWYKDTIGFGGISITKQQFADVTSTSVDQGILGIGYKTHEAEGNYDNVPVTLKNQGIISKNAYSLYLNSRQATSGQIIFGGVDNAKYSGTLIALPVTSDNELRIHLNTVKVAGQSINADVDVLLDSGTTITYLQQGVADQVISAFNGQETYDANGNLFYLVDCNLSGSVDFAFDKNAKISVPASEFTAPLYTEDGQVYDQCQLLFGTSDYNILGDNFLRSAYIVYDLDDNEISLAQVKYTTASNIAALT

Row | Compound | Activity [1] | Activity [2] | Activity [3] | Activity [4] | Activity [5] | Activity [6] | Activity [7] | Activity [8] | Activity [9] | Activity [10] | Activity [11] | Activity [12] | Activity [13] | Activity [14] | Activity [15]
1 | CC(C)c1nc(CN(C)C(=O)N[C@H](C(=O)N[C@@H](Cc2ccccc2)C[C@H](O)[C@H](Cc2ccccc2)NC(=O)OCc2cncs2)C(C)C)cs1 | Active | Active | inactive | inactive | inactive | inactive | Active | inactive |  |  |  |  |  |  | 
2 | CC(C)CC(=O)N[C@H](C(=O)N[C@H](C(=O)N[C@@H](CC(C)C)[C@@H](O)CC(=O)N[C@@H](C)C(=O)N[C@@H](CC(C)C)[C@@H](O)CC(=O)O)C(C)C)C(C)C |  |  |  |  |  |  |  |  | Active | Active | Active | Active | Active | Active | Active
3 | CC(C)(C)NC(=O)[C@@H]1C[C@@H]2CCCC[C@@H]2CN1C[C@@H](O)[C@H](Cc1ccccc1)NC(=O)[C@H](CC(N)=O)NC(=O)c1ccc2ccccc2n1 |  |  | inactive | inactive | inactive | inactive | Active | inactive |  |  |  |  |  |  | 

Reference: ChEMBL document CHEMBL1152461, “Tetracycline-inducible expression of individual secreted aspartic proteases in Candida albicans allows isoenzyme-specific inhibitor screening” (Antimicrob Agents Chemother, 2008)
